This passage reports Stability and Activity results from ChEMBL document CHEMBL1641468, “Synthesis of modified siRNA bearing C-5 polyamine-substituted pyrimidine nucleoside in their 3'-overhang regions and its RNAi activity” (Bioorg Med Chem Lett, 2011).

Calls of active or inactive are those of the source. The calls are words filed in the database; no cut-off is given here.

Data set [1] in a line: Chemical stability of the compound in presence of snake venom phosphodiesterase after 30 mins by RP-HPLC analysis. In kind it is physicochemical. The settings on record: 0.5 h. In short, it runs like this: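 Each oligoribonucleotide (0.8 nmol) incubated with snake venom phosphodiesterase, a 3'-exonuclease (0.01 U), in 200 mM Tris–HCl pH 8.0 with 100 mM MgCl₂ at 37 °C for 5 and 30 min; mixtures analysed by RP-HPLC, remaining full-length RNA expressed as fraction of total RNA from chromatogram peak areas.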

Data set [2] deals with T1, Hepatocyte nuclear factor 4-alpha (Homo sapiens) (UniProt P41235).
T1 sequence (whole entry): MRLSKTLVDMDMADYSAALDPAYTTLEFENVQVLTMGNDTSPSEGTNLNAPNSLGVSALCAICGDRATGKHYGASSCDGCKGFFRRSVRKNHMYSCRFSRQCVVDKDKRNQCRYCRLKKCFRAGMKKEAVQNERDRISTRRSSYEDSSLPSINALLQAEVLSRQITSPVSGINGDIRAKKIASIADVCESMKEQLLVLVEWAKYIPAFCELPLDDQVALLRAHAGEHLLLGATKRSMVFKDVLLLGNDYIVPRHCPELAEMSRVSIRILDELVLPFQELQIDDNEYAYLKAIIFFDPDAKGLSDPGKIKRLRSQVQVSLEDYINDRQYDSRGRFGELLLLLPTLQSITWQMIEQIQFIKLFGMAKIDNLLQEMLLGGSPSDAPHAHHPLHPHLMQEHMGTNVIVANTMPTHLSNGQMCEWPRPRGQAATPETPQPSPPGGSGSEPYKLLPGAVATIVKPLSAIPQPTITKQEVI
Put plainly: Inhibition of HNF4alpha mRNA expression in human HepG2 cells after 24 hrs by real-time RT-PCR.

For data set [3], the target named is T1, Hepatocyte nuclear factor 4-alpha (Homo sapiens). Put plainly: Inhibition of HNF4alpha mRNA expression in human HepG2 cells after 24 hrs by RT-PCR analysis. In kind it is cell-based. The settings on record: in the assay text read “after 48 hrs” for “after 24 hrs”. Summed up: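 HepG2 cells were grown in DMEM with 5% FBS at 37 °C and transfected with siRNA using a transfection reagent. After 24 h at 37 °C, the medium was changed to DMEM with 10% FBS and cells were incubated a further 24 h. Total RNA was reverse-transcribed for real-time PCR (40 cycles). HNF4α mRNA was normalized to GAPDH by ΔΔCt and expressed relative to nonsense control siRNA, using the mean Ct of duplicate PCRs from independent cells.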

With `Cc1cn([C@H]2C[C@H](OP(=O)(O)OC[C@H]3O[C@@H](n4cc(CC(=O)NCCN(CCN)CCN)c(=O)[nH]c4=O)C[C@@H]3O)[C@@H](COP(=O)(O)O[C@@H]3[C@H](O)[C@@H](COP(=O)(O)O[C@H]4[C@@H](O)[C@H](n5cnc6c(N)ncnc65)O[C@@H]4COP(=O)(O)O[C@H]4[C@@H](O)[C@H](n5ccc(N)nc5=O)O[C@@H]4COP(=O)(O)O[C@H]4[C@@H](O)[C@H](n5cnc6c(N)ncnc65)O[C@@H]4COP(=O)(O)O[C@@H]4[C@H](O)[C@@H](COP(=O)(O)O[C@@H]5[C@H](O)[C@@H](COP(=O)(O)O[C@H]6[C@@H](O)[C@H](n7ccc(=O)[nH]c7=O)O[C@@H]6COP(=O)(O)O[C@@H]6[C@H](O)[C@@H](COP(=O)(O)O[C@@H]7[C@H](O)[C@@H](COP(=O)(O)O[C@H]8[C@@H](O)[C@H](n9ccc(=O)[nH]c9=O)O[C@@H]8COP(=O)(O)O[C@@H]8[C@H](O)[C@@H](COP(=O)(O)O[C@H]9[C@@H](O)[C@H](n%10ccc(N)nc%10=O)O[C@@H]9COP(=O)(O)O[C@@H]9[C@H](O)[C@@H](COP(=O)(O)O[C@H]%10[C@@H](O)[C@H](n%11ccc(=O)[nH]c%11=O)O[C@@H]%10COP(=O)(O)O[C@@H]%10[C@H](O)[C@@H](COP(=O)(O)O[C@H]%11[C@@H](O)[C@H](n%12cnc%13c(N)ncnc%13%12)O[C@@H]%11COP(=O)(O)O[C@H]%11[C@@H](O)[C@H](n%12ccc(N)nc%12=O)O[C@@H]%11COP(=O)(O)O[C@@H]%11[C@H](O)[C@@H](COP(=O)(O)O[C@H]%12[C@@H](O)[C@H](n%13cnc%14c(=O)[nH]c(N)nc%14%13)O[C@@H]%12COP(=O)(O)O)O[C@H]%11n%11cnc%12c(=O)[nH]c(N)nc%12%11)O[C@H]%10n%10cnc%11c(=O)[nH]c(N)nc%11%10)O[C@H]9n9cnc%10c(=O)[nH]c(N)nc%109)O[C@H]8n8cnc9c(=O)[nH]c(N)nc98)O[C@H]7n7cnc8c(=O)[nH]c(N)nc87)O[C@H]6n6cnc7c(=O)[nH]c(N)nc76)O[C@H]5n5cnc6c(=O)[nH]c(N)nc65)O[C@H]4n4cnc5c(=O)[nH]c(N)nc54)O[C@H]3n3cnc4c(N)ncnc43)O2)c(=O)[nH]c1=O`, the Stability entry in data set [1] is listed as “Stable”. Also, the outcome in data set [2] and in data set [3] was Active.
